Results gathered from unrelated publications.
Compare with care: the assays were run in different laboratories.
FLT3 D835Y: Receptor-type tyrosine-protein kinase FLT3 (FLT3, Homo sapiens, UniProt P36888, D835Y)
FLT3: Receptor-type tyrosine-protein kinase FLT3 (FLT3, Homo sapiens, UniProt P36888)
FLT3 D835V: Receptor-type tyrosine-protein kinase FLT3 (FLT3, Homo sapiens, UniProt P36888, D835V)
FLT3 D835H: Receptor-type tyrosine-protein kinase FLT3 (FLT3, Homo sapiens, UniProt P36888, D835H)
FLT3 F691L/ITD: Receptor-type tyrosine-protein kinase FLT3 (FLT3, Homo sapiens, UniProt P36888, F691L/ITD)
FLT3 ITD: Receptor-type tyrosine-protein kinase FLT3 (FLT3, Homo sapiens, UniProt P36888, ITD)
FLT3 R834Q: Receptor-type tyrosine-protein kinase FLT3 (FLT3, Homo sapiens, UniProt P36888, R834Q)

N[C@H]1CCN(c2nccc(-c3cnn4ncccc34)n2)C1  remaining binding (FLT3 D835Y; binding; 1 µM): 97%
COc1cc2c(Nc3ccc(Br)cc3F)ncnc2cc1OCC1CCN(C)CC1  remaining signal (FLT3; cell-free assay; 0.5 µM): 43.7%
Cc1[nH]c(/C=C2\C(=O)Nc3ccc(F)cc32)c(C)c1C(=O)N[C@H]1CCN(C(=O)N(C)C)C1  remaining activity (FLT3; enzyme activity, inhibitor; 0.1 µM): 3%
O=C(c1ccc(Nc2nccc(-c3cc4ccccc4s3)n2)cc1)N1CCC(N2CCCC2)CC1  remaining binding (Receptor-type tyrosine-protein kinase FLT3 (FLT3, Homo sapiens, UniProt P36888, D835V/ITD); binding, competition with immobilised ligand; 1 µM): 8.3%
Cc1sc(C(=O)NC2COC2)cc1-n1cc(NC(=O)Nc2c(F)cccc2Cl)cn1  remaining activity (FLT3; enzyme activity, inhibitor; 10 µM): 69.1%
COc1cc(Cl)c(C(=O)N[C@@H](CN[C@H]2CC[C@@H](N)CC2)Cc2ccc(C#N)cc2)cc1-c1ccc(CN[C@H](C)c2ccc(C)cc2)o1  remaining activity (FLT3; enzyme activity, inhibitor; 1 µM): 103%
O=C(NCCCN1CCOCC1)c1ccc(Nc2ncc(Cl)c(-c3ccc(Cl)s3)n2)cc1  remaining binding (FLT3 D835V; binding, competition with immobilised ligand; 1 µM): 1.3%
Nc1ncnc2occ(-c3ccc(NC(=O)Nc4cc(C(F)(F)F)ccc4F)cc3)c12  remaining signal (FLT3; cell-free assay, inhibitor; 20 µM): 1.8%
Cc1ccc(C(=O)NCc2ccsc2)cc1C#Cc1cn(C(C)C)c2ncnc(N)c12  activity vs control (FLT3; enzyme activity, inhibitor; 1 µM): 80%
CN(CCCC(F)(F)F)c1nccc(-c2cnn3ncccc23)n1  remaining binding (FLT3 D835H; binding; 1 µM): 96%
Cc1cnc(NC2CCOCC2)nc1-n1cnc(C(=O)NC(CN)c2cc(F)cc(Cl)c2)c1 (stereo not drawn)  remaining activity (FLT3; enzyme activity, inhibitor, radiometric; 1 µM): 94%
Cc1ccc(NC(=O)c2ccc(C)c(C(F)(F)F)c2)cc1C#Cc1nn(C2CCC(O)CC2)c2ncnc(N)c12 (stereo not drawn)  remaining signal (FLT3; cell-free assay; 10 µM): 73%
CC(C)(O)[C@H]1CC[C@H](Nc2ccc3ncc(-c4cccc(C(F)(F)F)c4)n3n2)CC1  remaining activity (FLT3; enzyme activity, inhibitor; 1 µM): 6.31%
C[C@H](NC(=O)c1cnc2n1[C@](C)(Cc1ccc(C#N)cc1)C(=O)N2c1cc(Cl)c(F)c(Cl)c1)C(=O)NC1(c2ccccn2)CC1  remaining binding (Receptor-type tyrosine-protein kinase FLT3 (FLT3, Homo sapiens, UniProt P36888, K663Q); cell-free assay, competition with immobilised ligand; 1 µM): 100%
O=C(c1ccc(Nc2ncc(Cl)c(-c3ccc(Cl)s3)n2)cc1)N1CCC(N2CCCC2)CC1  remaining binding (FLT3 F691L/ITD; binding, competition with immobilised ligand; 1 µM): 1.8%
C[C@H]1CCN(c2nccc(-c3cnn4ncccc34)n2)C1  remaining binding (FLT3 D835V; binding; 1 µM): 53%
O=C(c1ccc(Nc2ncc(Cl)c(-c3cc4ccccc4s3)n2)cc1)N1CCC(N2CCCC2)CC1  remaining binding (FLT3 ITD; binding, competition with immobilised ligand; 1 µM): 6.2%
CC(=O)N1CCC(c2ccc(C(=O)NC(=N)N)cc2C(F)(F)F)CC1  remaining binding (FLT3; cell-free assay, competition with immobilised ligand; 1 µM): 100%
CCN(CC)c1ccc(C2=NNC(=O)CC2C)cc1[N+](=O)[O-] (stereo not drawn)  remaining activity (FLT3; enzyme activity, inhibitor; 10 µM): 89%
Cc1cnc(Nc2ccc(C(=O)N3CCC(N4CCCC4)CC3)cc2)nc1-c1cc2ccccc2s1  remaining binding (FLT3 D835H; binding, competition with immobilised ligand; 1 µM): 1.1%
CC(=O)Nc1c(C(C)=O)c(=O)n(C)c2nc(-c3ccc(Cl)cc3Cl)c(-c3ccc(Cl)cc3)cc12  remaining binding (FLT3 F691L/ITD; cell-free assay, competition with immobilised ligand; 1 µM): 100%
Fc1cccc(-n2cnc3c(NCc4nc5c(F)c(F)ccc5[nH]4)nc(N4CCOCC4)nc32)c1  binding vs control (FLT3 D835Y; binding, competition with immobilised ligand; 10 µM): 41%
CC1CCCN1c1nccc(-c2cnn3ncccc23)n1 (stereo not drawn)  remaining binding (FLT3 D835H; binding; 1 µM): 90%
Cc1c(NC(=O)c2cc(C(N)=O)nc3cc(F)ccc23)c(C(F)(F)F)nn1Cc1ccc(C#N)cc1  remaining binding (FLT3; cell-free assay, competition with immobilised ligand; 1 µM): 99%
CN(C)c1ncc(F)c(-c2cnn3ncccc23)n1  remaining binding (FLT3 D835Y; binding; 1 µM): 100%
Cc1cc(NC(=O)c2cccc3cc(-c4cccc5[nH]nc(N)c45)ccc23)ccc1F  activity vs control (FLT3; enzyme activity, inhibitor; 0.1 µM): 109%
C[S+]([O-])c1ccc(-c2nc(-c3ccncc3)c(-c3ccc(F)cc3)[nH]2)cc1 (stereo not drawn)  remaining signal (FLT3; cell-free assay; 0.5 µM): 91.5%
Cc1cnc(-c2ccc(-c3ccc(NC(=O)Nc4c(F)cc(F)cc4F)cc3F)c3c2C(=O)NC3)[nH]1  activity vs control (FLT3 ITD; enzyme activity, inhibitor; 0.1 µM, 90 min): 6.2%
CC(C)(C)c1nc(-c2cccc(NS(=O)(=O)c3c(F)cccc3F)c2F)c(-c2ccnc(N)n2)s1  remaining activity (FLT3; enzyme activity, inhibitor, radiometric; 1 µM): 117%
CCOCCn1cc(C(=O)Nc2ccc(-n3nc(-c4cccnc4)cc3C(F)(F)F)cn2)ccc1=O  remaining binding (FLT3 D835H; cell-free assay, competition with immobilised ligand; 1 µM): 87%
COc1ccnn2ncc(-c3ccnc(N(C)C)n3)c12  remaining binding (FLT3 D835H; binding; 1 µM): 100%
CCCCN(CCCC)C(=O)CN1C[C@H](c2cc(OC)c3c(c2)OCO3)[C@@H](C(=O)O)[C@@H]1CC(C)(C)CCC  remaining binding (Receptor-type tyrosine-protein kinase FLT3, autoinhibited (FLT3, Homo sapiens, UniProt P36888); cell-free assay, competition with immobilised ligand; 1 µM): 76%
Cc1ccc(C(=O)Nc2ccc(CN3CCN(C)CC3)c(C(F)(F)F)c2)cc1C#Cc1cnc2cccnn12  remaining activity (FLT3; enzyme activity, inhibitor; 23.5 nM): 58%
COc1cc2ncnc(Nc3ccc(F)c(Cl)c3)c2cc1OCCCN1CCOCC1  remaining signal (FLT3; cell-free assay; 0.5 µM): 56.5%
c1cnn2ncc(-c3ccnc(N4CCC45COC5)n3)c2c1  remaining binding (FLT3 R834Q; binding; 1 µM): 82%
NS(=O)(=O)c1cc(NC(=O)Cc2ccccc2)ccc1Oc1cccc(Cl)c1  remaining binding (FLT3 D835V; cell-free assay, competition with immobilised ligand; 1 µM): 86%
O=C1NC(=O)c2cc(Nc3ccc(F)cc3)c(Nc3ccc(F)cc3)cc21  remaining signal (FLT3; cell-free assay; 0.5 µM): 91.5%
Cc1c(C(=O)O)cc(-c2ccc(C3CCNCC3)cc2)c2ccc(-c3ccc(C(F)(F)F)cc3)cc12  remaining binding (FLT3 R834Q; binding, competition with immobilised ligand; 1 µM): 100%
O=C(NCCCN1CCOCC1)c1ccc(Nc2nccc(-c3cc4ccccc4s3)n2)cc1  remaining binding (Receptor-type tyrosine-protein kinase FLT3 (FLT3, Homo sapiens, UniProt P36888, N841I); binding, competition with immobilised ligand; 1 µM): 9.2%
